# Data reported in PubChem BioAssay AID651952 (The Scripps Research Institute Molecular Screening Center, 2012).
# About 940 (39%) of roughly 2,400 compounds were called active. Only a sample is shown. Unmarked numbers belong to inactive results.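 The calls were made as follows: active = inhibition above the plate's mean compound inhibition plus 3 SD, computed per plate (cut at about 22% in these data); inactive = the rest.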
# Assay: reduced calcium signal in Ga16 cells – fluorescence, CHO-Ga16 cells, counter-screen for TAAR1 agonist project (AID 651952);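 also: 0% = EC80 ATP with DMSO and 100% = DMSO wells without ATP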
# Conditions: CHO-Ga16 ATP-induced calcium, Fluo-8 fluorescence; at 3 µM; hits give high values
# Summary of the method: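 Compound – 3 µM single dose · Material – Gα16-expressing CHO parent cells · Measured by – Fluo-8 calcium fluorescence · Reagent – ATP purinergic agonist at EC80, added after compound · Repeats – triplicate wells per compound · Incubation – 17–24 h seeding, dye 75 min 37 °C, 30 min RT · Benchmarks – DMSO-only and ATP-stimulated wells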
row,SMILES,inhibition
1,c1ccc(-c2csc(N3CCc4ccccc4C3)n2)cc1,0.61%
2,COc1ccc(OC)c(C(c2nnnn2C(C)(C)C)N2CCc3ccccc3C2)c1 (stereo unspecified),2.14%
3,O=C(N[C@H](C(=O)N1CCC[C@H]1C(=O)NCCc1ccccc1Cl)c1ccccc1)c1ccccc1,12.2%
4,COc1cc(OC)cc(C(=O)N[C@H](C(=O)OCC(=O)NC(C)c2ccccc2)C(C)C)c1 (stereo partly specified),6.73%
5,Cc1cc(=O)oc2c(C)c(OCC(=O)NCCN3CCOCC3)ccc12,7.14%
6,CCCOc1ccc(-c2c(C(=O)N/N=C/c3ccco3)nnn2-c2nonc2N)cc1,8.77%
7,CC(Oc1ccc(Cl)cc1)C(=O)OCC(=O)Nc1ncc(Cl)cc1Cl (stereo unspecified),12.8%
8,O=C(NCCc1ccccc1)/C(=C\c1ccc([N+](=O)[O-])cc1)NC(=O)c1ccccc1,9.72%
9,Nc1cc(OC(=O)c2ccccc2Br)nn1S(=O)(=O)c1ccccc1,2.75%
10,CCCn1c(O)c(CN2CCCC(C)C2)c(C)c(C#N)c1=O (stereo unspecified),11.4%
11,O=C(NCCc1ccccc1)C(=O)NCC1OCCN1S(=O)(=O)c1cccs1 (stereo unspecified),10.6%
12,Nc1nnn(CC(=O)N/N=C/c2ccccc2)n1,0.58%
13,Cc1cc2nc3c(=O)[nH]c(=O)nc-3n(C[C@H](O)[C@H](O)[C@H](O)CO)c2cc1C,60.5% (active)
14,CCCCOc1ccc(CSC(=N)N)cc1[N+](=O)[O-],17.7%
15,O=C(Nc1ccc(F)cc1)Nc1nnc([C@H]2C[C@H](O)[C@@H](CO)O2)s1,2.16%
16,CCc1c(-c2ccccc2OC)ncn1CCc1ccccc1OC,3.45%
17,COc1cccc(N(CC(=O)N2CCc3ccccc3C2)S(C)(=O)=O)c1,12.7%
18,COc1cccc(-c2cnc(OC(C)(C)C)nc2OC(C)(C)C)c1,4.69%
19,COc1ccc(OC)c(NC(=S)N2CCc3ccccc3C2)c1,5.63%
20,c1ccc(CCN2CN=C(Nc3nc4ccccc4o3)NC2)cc1,-0.52%
21,C[C@H](NC(=O)c1ccccc1)C(=O)OCC(=O)c1c[nH]c2ccccc12,-1.32%
22,CCCCC(=O)NNC(=S)NC(=O)C(c1ccccc1)c1ccccc1,91% (active)
23,CC(Oc1ccc2ccccc2c1)C(=O)NNC(=S)NC(=O)c1ccco1 (stereo unspecified),52.4% (active)
24,C#CCOc1ccc(/C=C2/C(=O)NN(c3ccccc3)C2=O)cc1OC,9.41%

row,SMILES,inhibition
1,Cc1cc(C)c2cc(C#N)c(N3CCNCC3)nc2c1,3.67%
2,Cc1onc(-c2ccccc2)c1C(=O)NNC(=S)NC(=O)c1ccc(F)cc1,50.7% (active)
3,NC[C@H](Cc1ccccc1)NCCc1cc(C(F)(F)F)cc(C(F)(F)F)c1,9.31%
4,Cc1ccc(NC(=O)CCN2CCc3ccccc3C2)cc1,10.1%
5,O=C(CNC(=O)c1ccccc1F)OCC(=O)c1c[nH]c2ccccc12,-2.93%
6,CCN(CC)c1ccc2oc(=O)c(C)nc2c1,37.7% (active)
7,CN(C(=O)CN(CCO)CC(=O)N(C)C(C)(C)Cc1ccccc1)C(C)(C)Cc1ccccc1,74.1% (active)
8,CCCCCc1c(Cc2ccccc2)ncn1CCc1ccccc1OC,30.6% (active)
9,CCc1ccccc1S(=O)(=O)Cc1ccc(C(=O)NCCc2ccccc2)o1,8.92%
10,S=C(NCCc1ccccc1)N1CCn2cccc2C1c1ccncc1 (stereo unspecified),21.8% (active)
11,CCOC(=O)Cc1csc(NC(=O)Nc2ccccc2)n1,26.6% (active)
12,c1ccc2c(c1)OCC(CNc1ncnc3nc[nH]c13)O2 (stereo unspecified),103% (active)
13,CN(C)CCCN(C(=O)c1ccc(S(=O)(=O)N2CCCCCC2)cc1)c1nc2ccc(Br)cc2s1,43% (active)
14,O=C(CSc1nc(-c2ccco2)cc(C(F)(F)F)n1)NCc1cccs1,3.17%
15,Nc1nonc1-n1nnc(C(=O)N/N=C/c2ccc(Cl)cc2)c1-c1ccc2c(c1)OCO2,-0.91%
16,NC(Cc1ccccc1)c1csc(Nc2cc(Oc3ccccc3)ncn2)n1 (stereo unspecified),34.3% (active)
17,COc1ccc2c(c1)OC(O)(C(F)(F)C(F)F)CC2=O (stereo unspecified),17.6%
18,COc1ccc(C(=O)NC(=S)NNC(=O)c2c(-c3ccccc3)noc2C)cc1,14.4%
19,O=C(COC(=O)Cc1ccccc1F)NCCc1ccccc1,5.44%
20,COc1cc(OC)c(-n2cc(-c3ccc(Cl)cc3)[nH]c2=O)cc1Cl,47.5% (active)
21,CC(=O)Oc1ccc(Cn2c(C)c(C(=O)NCc3ccc(C#N)cc3)sc2=O)cc1,45.6% (active)
22,CC(C)(C)CC(=O)Nc1nc(C(N)Cc2ccc(C(F)(F)F)cc2)cs1 (stereo unspecified),54.9% (active)
23,O=C(/C=C/[C@H]1O[C@@H](n2cnc3c(NC(=O)c4ccccc4)ncnc32)[C@H](O)[C@@H]1O)NCc1ccccc1,7.32%
24,Cc1ccc(Sc2cc(N3CCOCC3)nc(-c3ccccc3)n2)cc1,-8.38%

row,SMILES,inhibition
1,O=C1C=C(c2ccc(Cl)cc2)C(=O)N1Nc1ccccc1,79.5% (active)
2,O=C(O)C1CC=CCC1C(=O)NCCc1ccccc1 (stereo unspecified),3.62%
3,OC(CNCCc1ccc(Cl)cc1Cl)COc1ccccc1 (stereo unspecified),16.3%
4,COc1ccc(C(=O)NC(=S)NNC(=O)CCc2ccccc2)cc1,58.5% (active)
5,O=C(Nc1ccncc1)Nc1ccc(F)cc1,12.7%
6,O=C(Nc1ccccc1)Nc1nnc(COc2ccccc2F)s1,27.2% (active)
7,O=C(c1noc2c1CCCC2)N1CCc2ccccc2C1,2.82%
8,Fc1ccc(NC(=S)N2CCc3[nH]c4ccccc4c3C2)cc1,22.9% (active)
9,CCCSc1nc2c(c(=O)n(C)c(=O)n2C)n1Cc1ccc(C)cc1,20.4%
10,NC(=O)C1=C[C@H](c2csc3ccccc23)C[C@H](OCc2ccc(CO)cc2)O1,36.5% (active)
11,NC(c1ccccc1)c1csc(NC(=O)Nc2cccc(C(F)(F)F)c2)n1 (stereo unspecified),48% (active)
12,CCC(c1nnnn1Cc1ccco1)N(CCc1ccccc1)Cc1cc2cccc(C)c2[nH]c1=O (stereo unspecified),13.9%
13,CCCCCC(=O)NC(=S)NNC(=O)c1ccc([N+](=O)[O-])cc1,51.5% (active)
14,CC(=O)Nc1ccccc1Sc1ccc2c3c(cccc13)C(=O)N(c1ccc(C)cc1)C2=O,2.83%
15,O=[N+]([O-])c1cc(S(=O)(=O)NCCc2ccccn2)ccc1Cl,0.96%
16,COc1ccc(NC(=O)C(=O)NCC(c2ccco2)N2CCc3ccccc3C2)cc1 (stereo unspecified),9.37%
17,N#Cc1ccc(OCCCN2CCC(C(O)(c3ccccc3)c3ccccc3)CC2)c(F)c1,25.9% (active)
18,Cc1ccc(S(=O)(=O)N(CC(=O)N2CCc3ccccc3C2)c2cccc(Cl)c2)cc1,18.1%
19,CCOc1ccc(Br)cc1CSC(=N)N,27.7% (active)
20,CCC(c1nnnn1Cc1ccco1)N(CCc1ccccc1)Cc1cc2ccc(OC)cc2[nH]c1=O (stereo unspecified),15.3%
21,c1ccc2c(c1)C(=NC1CCCCC1)NC2=NC1CCCCC1,26.3% (active)
22,c1ccc(C2CNCc3c2ccc2ccccc32)cc1 (stereo unspecified),33.8% (active)
23,O=c1cnnc(Nc2ccccc2)[nH]1,7.9%
24,COC(=O)c1[nH]c2cccc(C)c2c1NC(=O)CN1CCCc2ccccc21,22.5% (active)

row,SMILES,inhibition
1,COc1ccc(CC(N)c2csc(NC(=O)Cc3ccccc3)n2)cc1 (stereo unspecified),20.4%
2,Cc1cccc(NC(=O)C(C)N2C(=O)C3C4CC(C(Br)C4Br)C3C2=O)c1 (stereo unspecified),43.9% (active)
3,CCCCCc1c(-c2ccc(OC)c(OC)c2)ncn1CCc1ccccc1OC,44.5% (active)
4,CSc1nc(N)c(C#N)c(-c2ccccc2Cl)c1C#N,23.4% (active)
5,O=C(NCCc1ccccc1)Oc1ccc(Cl)cc1,11%
6,CCCCc1c(-c2ccc(Cl)cc2)ncn1CCc1ccccc1OC,28% (active)
7,Cc1ccc(O)c(NC(=S)NC(=O)COc2ccc(Br)cc2)c1,92% (active)
8,CCCc1ccc(OCC(=O)NNC(=S)NC(=O)c2ccco2)cc1,50.6% (active)
9,CCCCCc1c(-c2cccc(Br)c2)ncn1CCc1ccccc1OC,25.3% (active)
10,COc1ccc(Cl)cc1C(=O)NNC(=S)NC(=O)/C=C/c1ccco1,55.5% (active)
11,O=Cc1c(NCCc2cccc(F)c2)c2ccccc2[nH]c1=O,5.51%
12,Cc1ccn2c(=O)c(C(=O)NCCC3=CCCCC3)c(O)nc2c1,-3.36%
13,Oc1ccc2ccc3cccc[n+]3c2c1,33.9% (active)
14,CN(C)c1ccc(/C=C2\NC(=S)N(Cc3ccccc3)C2=O)cc1,71.1% (active)
15,Cc1ccccc1NC(=S)NC(=O)Cc1ccc(Cl)cc1,44.5% (active)
16,COc1ccc2cc(-c3[nH]ncc3CNCCn3nc(C)cc3C)ccc2c1,4.6%
17,Cc1ccc(Cl)cc1N1CCN(C(=O)c2cccc3c(=O)c(C)c(-c4ccccc4)oc23)CC1,69.8% (active)
18,Cn1c(=O)c(=O)n(C)c2cc(S(=O)(=O)NCCc3ccccc3)ccc21,-3.68%
19,CCCC1CCC(=NNC(=S)NCCc2ccccc2)CC1 (stereo unspecified),13.2%
20,Nc1c(C(=O)c2cccs2)sc2nsc(SCCN3CCCCC3)c12,63% (active)
21,COc1ccc(C(=O)CN2C(=O)NC(C)(c3ccc(C)cc3)C2=O)cc1OC (stereo unspecified),12.3%
22,O=C(NNC(=S)NC(=O)c1cn(-c2ccccc2)nc1-c1ccccc1)c1ccncc1,57.6% (active)
23,c1ccc(Nc2nc(N3CCOCC3)c3ccccc3n2)cc1,28.7% (active)
24,O=C1CCCC(O)=C1C=NCCc1ccccc1,1.71%
